The results in this text go back to ChEMBL document CHEMBL1806394, “Synthesis, in vitro evaluation and molecular docking studies of new triazole derivatives as antifungal agents” (2011).

What all share (type): functional
For one assay, the system named is Cryptococcus neoformans. Kind of assay: Antifungal activity against Cryptococcus neoformans BLS108 by micro-broth dilution method. The essentials:
(§1)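 MIC80 determined by broth microdilution following NCCLS methods. C. albicans SC5314 and Y0109 and C. neoformans BLS108 served as quality-control strains and were included in every assay. Fluconazole, itraconazole, voriconazole and amphotericin B were run as positive controls.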
On the technique in general: Broth dilution looks for growth in wells or tubes with falling amounts of substance.

In another assay the test system is Candida tropicalis. Kind of assay: Antifungal activity against Candida tropicalis by micro-broth dilution method. The essentials: as §1
Assay [1] has as its system Candida albicans. Kind of assay: Antifungal activity against Candida albicans Y0109 by micro-broth dilution method. In outline:
as §1

The test system of another assay is Kluyveromyces marxianus. As to the kind of experiment: Antifungal activity against Candida kefyr by micro-broth dilution method.
The subject of the next assay is Candida parapsilosis. As to the kind of experiment: Antifungal activity against Candida parapsilosis by micro-broth dilution method. The settings on record: Lodderomyces parapsilosis. In outline:
as §1

The subject of another assay is Aspergillus fumigatus. Kind of assay: Antifungal activity against Aspergillus fumigatus by micro-broth dilution method. The essentials:
as §1

The test system of the next assay is Trichophyton rubrum. As to the kind of experiment: Antifungal activity against Trichophyton rubrum by micro-broth dilution method. The essentials:
as §1

The test system of assay [2] is Candida albicans. Kind of assay: Antifungal activity against Candida albicans SC5314 by micro-broth dilution method. The essentials:
as §1

Values after ≈ are worked out from the molar mass of the structure shown.

Broadly, the MIC80 is the lowest concentration that inhibits either 80% of growth or 80% of the strains tested, depending on the study. On to `Cc1cccc(C(=O)Nc2ccc(-n3cnn(CC(O)(Cn4cncn4)c4ccc(F)cc4F)c3=O)cc2)c1` (single isomer, unassigned), for which the MIC80 with Cryptococcus neoformans is more than 64 µg/mL; in the assay with Candida tropicalis, 1 µg/mL (≈ 1.88 µM); against Candida albicans [1] it was 0.0625 µg/mL (≈ 0.118 µM); with Kluyveromyces marxianus, more than 64 µg/mL; against Candida parapsilosis, 0.0625 µg/mL (≈ 0.118 µM); with Aspergillus fumigatus, more than 64 µg/mL. In addition, the MIC80 in the assay on Trichophyton rubrum was more than 64 µg/mL; against Candida albicans [2] it was 0.0625 µg/mL (≈ 0.118 µM).
As to `CC(C)(C)c1ccc(C(=O)Nc2ccc(-n3cnn(CC(O)(Cn4cncn4)c4ccc(F)cc4F)c3=O)cc2)cc1` (single isomer, unassigned), the MIC80 against Cryptococcus neoformans is 64 µg/mL (≈ 112 µM); in the assay on Candida tropicalis it was 0.25 µg/mL (≈ 0.436 µM); in the assay on Candida albicans [1], 1 µg/mL (≈ 1.74 µM); with Kluyveromyces marxianus, more than 64 µg/mL; against Candida parapsilosis, 0.0625 µg/mL (≈ 0.109 µM); in the assay on Aspergillus fumigatus, more than 64 µg/mL. The MIC80 with Trichophyton rubrum worked out at 4 µg/mL (≈ 6.97 µM); in the assay on Candida albicans [2], 0.0625 µg/mL (≈ 0.109 µM).
For `CC(C)c1ccc(C(=O)Nc2ccc(-n3cnn(CC(O)(Cn4cncn4)c4ccc(F)cc4F)c3=O)cc2)cc1` (single isomer, unassigned), the MIC80 was more than 64 µg/mL in the assay with Cryptococcus neoformans; 4 µg/mL (≈ 7.15 µM) with Candida tropicalis; 4 µg/mL (≈ 7.15 µM) in the assay with Candida albicans [1]; more than 64 µg/mL in the assay on Kluyveromyces marxianus; 4 µg/mL (≈ 7.15 µM) in the assay on Candida parapsilosis; more than 64 µg/mL against Aspergillus fumigatus. In addition, the results for the MIC80 with Trichophyton rubrum and against Candida albicans [2] were more than 64 µg/mL and 4 µg/mL (≈ 7.15 µM), respectively.
Consider `O=C(/C=C/c1ccc(Br)cc1)Nc1ccc(-n2cnn(CC(O)(Cn3cncn3)c3ccc(F)cc3F)c2=O)cc1` (single isomer, unassigned), for which the MIC80 with Cryptococcus neoformans was more than 64 µg/mL; in the assay on Candida tropicalis, more than 64 µg/mL; against Candida albicans [1], 4 µg/mL (≈ 6.43 µM); in the assay on Kluyveromyces marxianus, more than 64 µg/mL; in the assay with Candida parapsilosis, 1 µg/mL (≈ 1.61 µM); in the assay with Aspergillus fumigatus, more than 64 µg/mL. Besides, the figures for the MIC80 against Trichophyton rubrum and against Candida albicans [2] were more than 64 µg/mL and 1 µg/mL (≈ 1.61 µM), respectively.
In the case of `O=C(Nc1ccc(-n2cnn(CC(O)(Cn3cncn3)c3ccc(F)cc3F)c2=O)cc1)c1ccc(F)cc1` (single isomer, unassigned), the MIC80 against Cryptococcus neoformans is 64 µg/mL (≈ 120 µM); in the assay with Candida tropicalis, 0.0625 µg/mL (≈ 0.117 µM); against Candida albicans [1], 1 µg/mL (≈ 1.87 µM); in the assay with Kluyveromyces marxianus it was 4 µg/mL (≈ 7.47 µM); in the assay with Candida parapsilosis, 0.0625 µg/mL (≈ 0.117 µM); against Aspergillus fumigatus it was more than 64 µg/mL. Moreover, the MIC80 against Trichophyton rubrum is 16 µg/mL (≈ 29.9 µM); with Candida albicans [2], 0.0625 µg/mL (≈ 0.117 µM).
As to `COc1ccc(/C=C/C(=O)Nc2ccc(-n3cnn(CC(O)(Cn4cncn4)c4ccc(F)cc4F)c3=O)cc2)cc1OC` (single isomer, unassigned), the MIC80 is more than 64 µg/mL against Cryptococcus neoformans; 1 µg/mL (≈ 1.66 µM) with Candida tropicalis; 1 µg/mL (≈ 1.66 µM) in the assay with Candida albicans [1]; more than 64 µg/mL with Kluyveromyces marxianus; 4 µg/mL (≈ 6.63 µM) against Candida parapsilosis; more than 64 µg/mL against Aspergillus fumigatus. The MIC80 is more than 64 µg/mL against Trichophyton rubrum and 1 µg/mL (≈ 1.66 µM) against Candida albicans [2].
Take `COc1ccc(/C=C/C(=O)Nc2ccc(-n3cnn(CC(O)(Cn4cncn4)c4ccc(F)cc4F)c3=O)cc2)cc1` (single isomer, unassigned): the MIC80 in the assay on Cryptococcus neoformans, in the assay on Candida tropicalis, with Candida albicans [1], with Kluyveromyces marxianus, with Candida parapsilosis and with Aspergillus fumigatus was more than 64 µg/mL each time. Besides, the MIC80 was more than 64 µg/mL in the assay on Trichophyton rubrum and 4 µg/mL (≈ 6.97 µM) against Candida albicans [2].
As for `O=C(Nc1ccc(-n2cnn(CC(O)(Cn3cncn3)c3ccc(F)cc3F)c2=O)cc1)c1ccccc1F` (single isomer, unassigned), the MIC80 in the assay with Cryptococcus neoformans is 64 µg/mL (≈ 120 µM); with Candida tropicalis it was 0.0625 µg/mL (≈ 0.117 µM); against Candida albicans [1] it was 4 µg/mL (≈ 7.47 µM); in the assay with Kluyveromyces marxianus, 1 µg/mL (≈ 1.87 µM); in the assay with Candida parapsilosis, 0.0156 µg/mL (≈ 0.0291 µM); in the assay on Aspergillus fumigatus it was more than 64 µg/mL. In addition, the MIC80 against Trichophyton rubrum was determined as 16 µg/mL (≈ 29.9 µM); in the assay with Candida albicans [2], 0.0625 µg/mL (≈ 0.117 µM).
As to `O=C(Nc1ccc(-n2cnn(CC(O)(Cn3cncn3)c3ccc(F)cc3F)c2=O)cc1)c1cccc(Br)c1` (single isomer, unassigned), the MIC80 is more than 64 µg/mL against Cryptococcus neoformans; 16 µg/mL (≈ 26.8 µM) in the assay with Candida tropicalis; 16 µg/mL (≈ 26.8 µM) against Candida albicans [1]; 64 µg/mL (≈ 107 µM) in the assay on Kluyveromyces marxianus; 16 µg/mL (≈ 26.8 µM) against Candida parapsilosis; more than 64 µg/mL against Aspergillus fumigatus. Further, the figures for the MIC80 against Trichophyton rubrum and in the assay on Candida albicans [2] were more than 64 µg/mL and 4 µg/mL (≈ 6.71 µM), respectively.
In the case of `O=C(/C=C/c1ccc(F)cc1)Nc1ccc(-n2cnn(CC(O)(Cn3cncn3)c3ccc(F)cc3F)c2=O)cc1` (single isomer, unassigned), the MIC80 in the assay with Cryptococcus neoformans, against Candida tropicalis, with Candida albicans [1], with Kluyveromyces marxianus, in the assay with Candida parapsilosis and against Aspergillus fumigatus was more than 64 µg/mL throughout. Besides, the MIC80 in the assay with Trichophyton rubrum and with Candida albicans [2] was more than 64 µg/mL each time.
For `COc1ccc(C(=O)Nc2ccc(-n3cnn(CC(O)(Cn4cncn4)c4ccc(F)cc4F)c3=O)cc2)cc1` (single isomer, unassigned), the MIC80 was more than 64 µg/mL in the assay on Cryptococcus neoformans; 4 µg/mL (≈ 7.31 µM) against Candida tropicalis; 1 µg/mL (≈ 1.83 µM) in the assay with Candida albicans [1]; 16 µg/mL (≈ 29.2 µM) in the assay on Kluyveromyces marxianus; 1 µg/mL (≈ 1.83 µM) against Candida parapsilosis; more than 64 µg/mL with Aspergillus fumigatus. The MIC80 in the assay on Trichophyton rubrum is more than 64 µg/mL; against Candida albicans [2] it was 1 µg/mL (≈ 1.83 µM).
Regarding `O=C(/C=C/c1ccccc1[N+](=O)[O-])Nc1ccc(-n2cnn(CC(O)(Cn3cncn3)c3ccc(F)cc3F)c2=O)cc1` (single isomer, unassigned), the MIC80 is more than 64 µg/mL against Cryptococcus neoformans; 1 µg/mL (≈ 1.7 µM) with Candida tropicalis; 1 µg/mL (≈ 1.7 µM) in the assay on Candida albicans [1]; more than 64 µg/mL against Kluyveromyces marxianus; 1 µg/mL (≈ 1.7 µM) in the assay on Candida parapsilosis; more than 64 µg/mL against Aspergillus fumigatus. The MIC80 is more than 64 µg/mL in the assay on Trichophyton rubrum and 1 µg/mL (≈ 1.7 µM) in the assay with Candida albicans [2].
`Cc1ccc(C(=O)Nc2ccc(-n3cnn(CC(O)(Cn4cncn4)c4ccc(F)cc4F)c3=O)cc2)cc1C` (single isomer, unassigned): the MIC80 in the assay with Cryptococcus neoformans was 64 µg/mL (≈ 117 µM); against Candida tropicalis, 0.25 µg/mL (≈ 0.458 µM); in the assay with Candida albicans [1], 0.25 µg/mL (≈ 0.458 µM); against Kluyveromyces marxianus it was 4 µg/mL (≈ 7.33 µM); against Candida parapsilosis it was 0.25 µg/mL (≈ 0.458 µM); against Aspergillus fumigatus, more than 64 µg/mL. In addition, the MIC80 is more than 64 µg/mL against Trichophyton rubrum and 0.25 µg/mL (≈ 0.458 µM) in the assay with Candida albicans [2].
Regarding `O=C(/C=C/c1cccc(F)c1)Nc1ccc(-n2cnn(CC(O)(Cn3cncn3)c3ccc(F)cc3F)c2=O)cc1` (single isomer, unassigned), the MIC80 is more than 64 µg/mL against Cryptococcus neoformans; more than 64 µg/mL in the assay on Candida tropicalis; 16 µg/mL (≈ 28.5 µM) in the assay on Candida albicans [1]; more than 64 µg/mL against Kluyveromyces marxianus; 16 µg/mL (≈ 28.5 µM) against Candida parapsilosis; more than 64 µg/mL in the assay on Aspergillus fumigatus. The MIC80 against Trichophyton rubrum was more than 64 µg/mL; with Candida albicans [2] it was 16 µg/mL (≈ 28.5 µM).
Take `COc1ccc(OC)c(/C=C/C(=O)Nc2ccc(-n3cnn(CC(O)(Cn4cncn4)c4ccc(F)cc4F)c3=O)cc2)c1` (single isomer, unassigned): the MIC80 with Cryptococcus neoformans was more than 64 µg/mL; against Candida tropicalis, more than 64 µg/mL; with Candida albicans [1], 16 µg/mL (≈ 26.5 µM); with Kluyveromyces marxianus, more than 64 µg/mL; against Candida parapsilosis, 1 µg/mL (≈ 1.66 µM); with Aspergillus fumigatus it was more than 64 µg/mL. Besides, the MIC80 in the assay with Trichophyton rubrum is more than 64 µg/mL; against Candida albicans [2], 1 µg/mL (≈ 1.66 µM).
Regarding `Cc1ccc(C(=O)Nc2ccc(-n3cnn(CC(O)(Cn4cncn4)c4ccc(F)cc4F)c3=O)cc2)cc1` (single isomer, unassigned), the MIC80 in the assay with Cryptococcus neoformans was more than 64 µg/mL; against Candida tropicalis it was 1 µg/mL (≈ 1.88 µM); in the assay with Candida albicans [1], 0.0625 µg/mL (≈ 0.118 µM); in the assay with Kluyveromyces marxianus, 16 µg/mL (≈ 30.1 µM); in the assay with Candida parapsilosis, 0.25 µg/mL (≈ 0.47 µM); against Aspergillus fumigatus, more than 64 µg/mL. Besides, the MIC80 is more than 64 µg/mL with Trichophyton rubrum and 0.0625 µg/mL (≈ 0.118 µM) in the assay with Candida albicans [2].
